Measurements reported in ChEMBL document CHEMBL3526009, “Breast cancer resistance protein (ABCG2) determines distribution of genistein phase II metabolites: reevaluation of the roles of ABCG2 in the disposition of genistein” (Drug Metab Dispos, 2012).

Assays:
[1] = Stability in potassium phosphate buffer at pH 7.4 up to 4 hrs; assay type: physicochemical; conditions: pH 7.4, 4 h
In short: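 Negative control run under the blood-incubation conditions but in 50 mM potassium phosphate buffer, pH 7.4, instead of blood. Genistein glucuronides (G-7-G plus G-4′-G, with aglycone) or sulfates (G-7-S plus G-4′-S, with aglycone) held at 37°C in a shaking water bath up to 4 h. Sampled at 0, 60, 120 and 240 min and read by UPLC-MS/MS.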

Blood = experiment: Stability in Wistar rat blood at 3 uM up to 4 hrs by UPLC-MS/MS analysis; assay type: ADME, tissue-based
In short: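 Genistein glucuronide mixture (G-7-G plus G-4′-G, 3 μM) with 3.8 μM genistein incubated in fresh rat whole blood, 37°C shaking water bath. Sampled at 0, 60, 120 and 240 min. Reaction stopped with acetonitrile containing daidzein internal standard. Genistein and conjugates quantified by UPLC-MS/MS using multiple reaction monitoring. n = 3.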

[2] = Biliary excretion in BCRP-/- mouse treated with genistein measured after 2.5 hrs post intestinal perfusion by UPLC-MS/MS analysis; assay type: ADME, Bile; conditions: in vivo, other
In short: (§1)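 Gallbladder bile taken after 2.5 h of simultaneous small intestine/colon perfusion with 10 μM genistein (HBSS pH 7.4, 0.191 ml/min) in FVB or Bcrp1(−/−) mice (n = 4). Bile diluted 20-fold in HBSS, daidzein internal standard in acetonitrile added, dried and reconstituted. Genistein and conjugates quantified by UPLC-MS/MS.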

[3] = Biliary excretion in wild-type FVB mouse treated with genistein measured after 2.5 hrs post intestinal perfusion by UPLC-MS/MS analysis; assay type: ADME, Bile; conditions: in vivo, other; in short: as §1

**Q.** Which Stability [1] does the source give for O=C(O)[C@H]1O[C@@H](Oc2cc(O)c3c(=O)c(-c4ccc(O)cc4)coc3c2)[C@H](O)[C@@H](O)[C@@H]1O here?
**A.** Stable

**Q.** And the Stability (Blood)?
**A.** Stable

**Q.** And the Drug excretion [2]?
**A.** metabolite_detected

**Q.** What about the Drug excretion [3] of the same compound?
**A.** metabolite_detected
